For data set [1], the system named is PC-3. The data set is described as follows: Cytotoxicity against human PC3 cells at 2 to 10 uM by MTT assay. The format is functional, cell-based. The method, boiled down:
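PC-3 cells (ATCC, tumorigenic metastatic prostate cancer) grown in RPMI 1640 with Glutamax, 10% FBS and 1% penicillin–streptomycin. Seeded at 5·10³ cells/well in complete medium and incubated overnight at 37 °C, 5% CO₂ before compound addition. MTT formazan absorbance read at 570 nm. Percentage viable cells relative to untreated controls used to derive IC50.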
In general terms: Formazan colour is commonly taken as a measure of viable cells.

Data set [2] is described as follows: Toxicity against human RWPE1 cells at 2 to 10 uM by MTT assay. The data set is classed as cell-based, RWPE-1. The settings on record: read-out: LD50 (the source's name). The method, boiled down: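 Non-tumorigenic human prostate RWPE-1 cells (ATCC) kept in keratinocyte-SFM supplemented with 1% FBS and 1% penicillin–streptomycin. MTT read-out as formazan absorbance at 570 nm. Viability expressed as percentage of untreated control cells and used to derive IC50.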

For 18 compounds, IC50 and CC50 results are on record in ChEMBL document CHEMBL1140584, “Novel potent organoselenium compounds as cytotoxic agents in prostate cancer cells” (Bioorg Med Chem Lett, 2007).

In general, IC50 refers to the midpoint of a concentration-inhibition curve.

In data set [1], `CS/C(=N\C(=O)c1ccccc1)NC(=O)c1ccccc1` showed an IC50 greater than 10 µM. Still for that read-out and setting: the figure for `C[Se]/C(=N\C(=O)c1ccc(C(F)(F)F)cc1)NC(=O)c1ccc(C(F)(F)F)cc1` is greater than 10 µM. Compound `C[Se]/C(=N\C(=O)c1ccc(Cl)nc1)NC(=O)c1ccc(Cl)nc1` displayed a concentration for half-maximal inhibition (IC50) in data set [1] of 9.14 µM. Besides, in data set [2], the CC50 is greater than 10 µM. Compound `C[Se]/C(=N\C(=O)c1ccc([N+](=O)[O-])cc1)NC(=O)c1ccc([N+](=O)[O-])cc1` displayed an IC50 in data set [1] greater than 10 µM. The same measure, in the same setting: the figure for `CS/C(=N\C(=O)c1ccc(Cl)cc1)NC(=O)c1ccc(Cl)cc1` is greater than 10 µM. Same read-out and setting: the figure for `C[Se](=O)O` [METHYLSELENINIC ACID] is 8.38 µM; for `C[Se]/C(=N\C(=O)c1ccc(C(C)(C)C)cc1)NC(=O)c1ccc(C(C)(C)C)cc1` it is greater than 10 µM; for `CS/C(=N\C(=O)c1ccc(C)cc1)NC(=O)c1ccc(C)cc1` it is greater than 10 µM.

Compound `CS/C(=N\C(=O)c1cccnc1Cl)NC(=O)c1cccnc1Cl` yielded an IC50 in data set [1] greater than 10 µM. The same measure, in the same setting: the result for `CC[Se]/C(=N\C(=O)c1ccccc1)NC(=O)c1ccccc1` reads greater than 10 µM. On to `C[Se]/C(=N\C(=O)c1ccc(C)cc1)NC(=O)c1ccc(C)cc1`, for which, in data set [1], half-maximal inhibition (IC50) was put at 1.85 µM. Moreover, the CC50 in data set [2] is greater than 10 µM. In turn, `CC(C)[Se]/C(=N\C(=O)c1ccccc1)NC(=O)c1ccccc1` came in with an IC50 in data set [1] greater than 10 µM. In data set [1], `C[Se]/C(=N\C(=O)c1ccccc1)NC(=O)c1ccccc1` had an IC50 of 2.5 µM. Further, in data set [2], the CC50 is 4.1 µM. The compound `CC(C)[Se]/C(=N\C(=O)c1ccc(Cl)cc1)NC(=O)c1ccc(Cl)cc1` came in with an IC50 in data set [1] greater than 10 µM.

Turning to `COc1cc(OC)cc(C(=O)/N=C(/NC(=O)c2cc(OC)cc(OC)c2)[Se]C(C)C)c1`, in data set [1], the concentration for half-maximal inhibition (IC50) is greater than 10 µM. On the same count and under the same terms, the figure for `C[Se]/C(=N\C(=O)c1ccc(C#N)cc1)NC(=O)c1ccc(C#N)cc1` is greater than 10 µM.

Turning to `COc1cc(OC)cc(C(=O)/N=C(/NC(=O)c2cc(OC)cc(OC)c2)[Se]C)c1`, the midpoint of inhibition in data set [1], the IC50, lay at 6.5 µM. Still for that read-out and setting: the figure for `C[Se]/C(=N\C(=O)c1ccc(Cl)cc1)NC(=O)c1ccc(Cl)cc1` is 7.6 µM.
